Molecules are shown by their SMILES.

For series [1], the system named is Trypanosoma brucei rhodesiense. The experiment in a line: Antiparasitic activity against Trypanosoma brucei rhodesiense STIB900.
Series [2] deals with Poly(dA-dT)oligonucleotide.
The subject of series [3] is Trypanosoma brucei rhodesiense. In words: Ratio of DAPI IC50 to compound IC50 for Trypanosoma brucei rhodesiense STIB900.
The nature of series [4]: Selectivity index, ratio of IC50 for rat L6 cells to IC50 for Trypanosoma brucei rhodesiense STIB900. The series is classed as toxicity, cell-based. The note with it: read-out: Ratio IC50. The essentials: (§1)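 Selectivity index is IC50 on cultured L6 rat myoblasts divided by IC50 on the parasite (P. falciparum K1 or T. b. rhodesiense STIB900).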
The subject of a further series is Plasmodium falciparum. The experiment in a line: Antiparasitic activity against Plasmodium falciparum K1.
Series [5] in a line: Selectivity index, ratio of IC50 for rat L6 cells to IC50 for Plasmodium falciparum K1. The series is classed as toxicity, cell-based. The note with it: read-out: Ratio IC50. The essentials: as §1
Another series relates to L6. In words: Cytotoxicity against rat L6 cells. The format is cell-based. The essentials:
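Cultured L6 rat myoblast cells were used for the cytotoxicity measurement, giving an IC50.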

`Cl.Cl.N=C(N)c1ccc2cc(C#Cc3ccc(C(=N)N)c(F)c3)[nH]c2c1`: the half-maximal inhibitory concentration (IC50) in series [1] amounted to 9 nM; in the series with Plasmodium falciparum it was 5.9 nM; in the series with L6, 4500 nM. Moreover, the ΔTm in series [2] was 16 °C. Moreover, the “Ratio IC50” value in series [3] was 2. Besides, the selectivity ratio in series [4] was 500; in series [5], 763.
As for `N=C(N)c1ccc(-c2ccc(-c3nc4ccc(C(=N)N)cc4[nH]3)cc2)cc1`, the ΔTm in series [2] was over 27 °C. The values for the selectivity ratio in series [4] and in series [5] were 2210 and 34000, respectively.
As to `Cl.Cl.N=C(N)c1ccc(-c2ccc(-c3cc4cc(C(=N)N)ccc4[nH]3)cc2)cc1`, the 50% inhibitory concentration (IC50) in series [1] came to 4 nM; in the series on Plasmodium falciparum it was 0.7 nM; with L6 it was 38900 nM. The ΔTm in series [2] was 20.9 °C. Also, the Ratio IC50 in series [3] was determined as 4.5. In addition, the results for the selectivity ratio in series [4] and in series [5] were 9720 and 55600, respectively.
As for `Cl.Cl.N=C(N)c1ccc(-c2ccc(-c3cc4ccc(C(=N)N)cc4[nH]3)cc2)cc1`, the ΔTm in series [2] is over 27 °C. Besides, the Ratio IC50 in series [3] worked out at 9. Further, the values for the selectivity ratio in series [4] and in series [5] were 5250 and 3180, respectively.
Consider `N=C(N)c1ccc(-c2cc3ccc(C(=N)N)cc3[nH]2)cc1` [DAPI], for which, in series [2], the shift in melting temperature (ΔTm) was over 27 °C. Also, the selectivity ratio in series [4] is 51.
As for `N=C(N)c1ccc(C#Cc2cc3ccc(C(=N)N)cc3[nH]2)nc1`, the IC50 in series [1] stood at 215 nM; with Plasmodium falciparum it was 14.1 nM; in the series with L6 it was 13000 nM. In addition, the ΔTm in series [2] was determined as 12.2 °C. Also, the selectivity ratio in series [4] came to 60; in series [5], 933.
`Cl.Cl.N=C(N)c1ccc(C#Cc2cc3ccc(C(=N)N)cc3[nH]2)cc1`: the 50% inhibitory concentration (IC50) in series [1] was found to be 6 nM; with Plasmodium falciparum, 3.8 nM; in the series with L6, 8700 nM. The ΔTm in series [2] was 19 °C. In addition, the Ratio IC50 in series [3] came out at 3. Further, the selectivity ratio in series [4] was determined as 1450; in series [5], 2290.
Consider `N=C(N)c1ccc2cc(C#Cc3ccc(C(=N)N)nc3)[nH]c2c1`, for which the concentration for half-maximal inhibition (IC50) in series [1] was found to be 3 nM; with Plasmodium falciparum it was 3.1 nM; in the series on L6, 1600 nM. The thermal shift (ΔTm) in series [2] was found to be 19.1 °C. In addition, the selectivity ratio in series [4] amounted to 533; in series [5] it was 516.
As for `N=C(N)c1ccc2cc(-c3ccc(-c4ccccc4)cc3)[nH]c2c1`, the IC50 in series [1] came out at 8720 nM; with Plasmodium falciparum, 858 nM; in the series with L6, 8400 nM. In addition, the ΔTm in series [2] is 16 °C. The values for the selectivity ratio in series [4] and in series [5] were 0.96 and 9.8, respectively.
In the series on L6, `N=C(N)c1ccc(-c2ccc(-c3ccc(C(=N)N)cc3)o2)cc1` [FURAMIDINE] came in with an IC50 of 6700 nM.

Values taken from ChEMBL document CHEMBL1777802, “Synthesis, DNA binding, fluorescence measurements and antiparasitic activity of DAPI related diamidines” (Bioorg Med Chem, 2010).
